# What was measured:
# Cavia porcellus [1] = assay: (§1) Inhibition of leukotriene D4 induced bronchoconstriction in anesthetized guinea pigs after aerosol administration as 1% solution; type: functional
# Method in brief: (§2)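 Guinea pigs given propranolol 0.1 mg/kg iv 5 min before 5-min ultrasonic nebulizer exposure to aqueous, NaOH-neutralized drug (% w/v) or distilled water, breathing spontaneously. LTD4 50 µg/kg iv 30 s after exposure; tracheal pressure change.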
# Cavia porcellus [2] = assay: as §1; type: functional, organism-based; method in brief: as §2
# Cavia porcellus [3] = assay: Inhibition of leukotriene D4 induced bronchoconstriction in anesthetized guinea pigs after intravenous administration; type: functional; conditions: read-out: ID50 (the source's name)
# Method in brief: (§3)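 Male Hartley guinea pigs, 400–600 g, urethane 2 g/kg ip, jugular cannula, propranolol 0.1 mg/kg iv 5 min before challenge, succinylcholine 1.2 mg/kg iv, ventilated. Vehicle or drug iv 30 s before LTD4 25 µg/kg iv; tracheal pressure change.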
# Cavia porcellus [4] = assay: (§4) Inhibition of leukotriene D4 induced bronchoconstriction in anesthetized guinea pigs after intravenous administration at a dose of 10 mg/kg; type: functional; conditions: for ED50: read-out: ID50 (the source's name); method in brief: as §3
# [5] = tested on: Cysteinyl leukotriene receptor (Cavia porcellus); assay: Inhibitory activity to block binding of [3H]leukotriene D4 to Cysteinyl leukotriene D4 receptor sites in homogenized guinea pig lung at 10 uM
# [6] = target: Dual specificity calcium/calmodulin-dependent 3',5'-cyclic nucleotide phosphodiesterase 1A (Bos taurus, UniProt P14100); assay: Inhibition of bovine heart Phosphodiesterase 1A
# [7] = tested on: Cysteinyl leukotriene receptor (Cavia porcellus); assay: Inhibitory activity to block binding of [3H]leukotriene D4 to LTD4 receptor sites in homogenized guinea pig lung at 10 uM
# [8] = target: T1, Cysteinyl leukotriene receptor 1 (Cavia porcellus) (UniProt Q2NNR5); assay: Inhibitory activity of compound to block binding of radiolabeled Cysteinyl leukotriene D4 receptor sites in homogenized guinea pig lung at 10 uM
# T1 sequence (whole entry): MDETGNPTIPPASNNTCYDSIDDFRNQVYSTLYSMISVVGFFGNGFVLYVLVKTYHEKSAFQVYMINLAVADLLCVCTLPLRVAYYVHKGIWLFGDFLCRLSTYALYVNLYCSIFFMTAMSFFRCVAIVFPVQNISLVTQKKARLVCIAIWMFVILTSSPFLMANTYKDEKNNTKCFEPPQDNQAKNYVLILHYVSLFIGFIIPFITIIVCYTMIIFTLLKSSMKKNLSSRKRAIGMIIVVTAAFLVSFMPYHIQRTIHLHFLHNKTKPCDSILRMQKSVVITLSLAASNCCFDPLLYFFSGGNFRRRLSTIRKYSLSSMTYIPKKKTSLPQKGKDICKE
# Method in brief: (§5)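 Lung from male Hartley guinea pigs (400–500 g), homogenized in sucrose/Tris pH 7.5 with protease inhibitors; 30000g membrane pellet in 10 mM PIPES pH 7.5, 50 mM NaCl. Binding: Tyrode, 0.1% BSA, 1 mM glycine, 1 mM cysteine, 3.5 nM [3H]LTD4, 100–200 µg protein, 20 °C, 30 min; glass-fiber filtration. Nonspecific with 10^-6 M LTD4. Triplicate screen at 10 µM; IC50 by linear regression.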
# [9] = target: T1, Cysteinyl leukotriene receptor 1 (Cavia porcellus); assay: as §4; type: organism-based; parameters: dose 10 mg/kg; method in brief: as §3
# [10] = target: T1, Cysteinyl leukotriene receptor 1 (Cavia porcellus); assay: as §1; conditions: concentration not given here; method in brief: as §2
# [11] = target: T2, Cysteinyl leukotriene receptor 1 (Cavia porcellus, UniProt Q2NNR5); assay: Inhibitory activity of compound to block binding of [3H]leukotriene D4 to Cysteinyl leukotriene D4 receptor sites in homogenized guinea pig lung; method in brief: as §5
# T2 sequence (Q2NNR5 whole entry): T1 sequence (whole entry)
# [12] = target: Cysteinyl leukotriene receptor (Cavia porcellus); assay: Inhibitory activity to block binding of [3H]leukotriene D4 to LTD4 receptor sites in homogenized guinea pig lung
# [13] = tested on: Cysteinyl leukotriene receptor (Cavia porcellus); assay: Inhibitory activity of compound to block binding of radiolabeled leukotriene D4 to receptor sites in homogenized guinea pig lung at 10 uM
# [14] = Inhibitory activity to inhibit Inophore-induced arachidonic acid metabolism (inhibition of PGE-2 formation) in rat; type: functional
# Method in brief: (§6)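 Rat peritoneal macrophages adhered 90 min at 37 °C, labeled with [14C]arachidonic acid 90 min, washed. Compound 30 min at 37 °C, then A23187 0.5 µM for 20 min. LTB4 and PGE2 in medium by radioimmunoassay.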
# Rattus norvegicus = species on record: Rattus norvegicus; assay: Inhibitory activity to inhibit Inophore-induced arachidonic acid metabolism (inhibition of LTB4 formation) in rat; type: functional, organism-based; method in brief: as §6
# Cavia porcellus [15] = species on record: Cavia porcellus; assay: In vitro activity to inhibit SRS-A induced contraction of guinea pig ileum
# Cavia porcellus [16] = species on record: Cavia porcellus; assay: In vitro activity to inhibit leukotriene D4 induced contraction of guinea pig trachea; type: functional; conditions: read-out: pA2 (converted)
# Method in brief: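 Guinea pig tracheal smooth muscle contracted by LTD4; pA2 and Schild slope reported.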
# Cavia porcellus [17] = assay: In vivo guinea pig bronchoconstriction against leukotriene D4 when administered a compound dose (mg/kg) intravenously; type: functional; conditions: Lung, iv, read-out: ID50 (the source's name); method in brief: as §3
# Cavia porcellus [18] = assay: In vivo guinea pig bronchoconstriction against leukotriene C4 when administered a compound dose (mg/kg) intravenously; type: functional; conditions: Lung, iv, read-out: ID50 (the source's name)
# Sequence of Dual specificity calcium/calmodulin-dependent 3',5'-cyclic nucleotide phosphodiesterase 1A (P14100 whole entry): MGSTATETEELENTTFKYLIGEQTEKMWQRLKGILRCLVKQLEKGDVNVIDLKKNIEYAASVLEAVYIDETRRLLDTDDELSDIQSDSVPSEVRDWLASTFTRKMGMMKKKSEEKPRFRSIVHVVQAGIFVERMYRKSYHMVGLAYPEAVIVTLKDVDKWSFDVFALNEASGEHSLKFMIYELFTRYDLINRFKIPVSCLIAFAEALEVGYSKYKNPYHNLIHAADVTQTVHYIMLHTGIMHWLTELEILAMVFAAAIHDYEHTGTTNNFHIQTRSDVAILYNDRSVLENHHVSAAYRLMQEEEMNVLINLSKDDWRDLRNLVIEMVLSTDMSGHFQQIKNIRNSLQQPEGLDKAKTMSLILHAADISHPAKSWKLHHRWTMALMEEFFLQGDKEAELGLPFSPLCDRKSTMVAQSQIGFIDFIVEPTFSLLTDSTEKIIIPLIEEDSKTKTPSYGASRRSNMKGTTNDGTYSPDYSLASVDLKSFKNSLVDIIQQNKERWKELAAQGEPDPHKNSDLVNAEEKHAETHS
Structure (SMILES),inhibition [5],inhibition [7],Inhibition (Cavia porcellus [1]),inhibition in vivo at 10 mg/kg (Cavia porcellus [4]),further results
CCCc1c(OCCCCc2nnn[nH]2)ccc(C(C)=O)c1O [TOMELUKAST],,,62%,77%,IC50 (Cavia porcellus [2]): 0.4 % conc; ED50 (Cavia porcellus [3]): 5 mg/kg
CCCc1c(OCCCS(=O)(=O)c2ccc(C(=O)CCC(=O)O)cc2)ccc(C(C)=O)c1O [L-648051],0%,,70%,73%,IC50 (Cavia porcellus [2]): 0.7 % conc; ED50 (Cavia porcellus [3]): 6 mg/kg
Cn1c(=O)c2[nH]cnc2n(C)c1=O [THEOPHYLLINE],,,,,IC50 [6]: 500 µM
O=S(=O)(Nc1cccc(OCc2ccc3ccccc3n2)c1)C(F)(F)F [RITOLUKAST],,,,61%,ED50 (Cavia porcellus [3]): 4 mg/kg
CCCCCCCCCCCCc1ccccc1C(SCCC(=O)O)SCCC(=O)O,,,,,inhibition [8]: 24%; inhibition [9]: 29%; inhibition [10]: 39%
CCCc1c(OCCCCCOc2cc(OCC(=O)O)ccc2C(C)=O)ccc(C(C)=O)c1O,,65%,46%,20%,IC50 [12]: 5 µM; IC50 (Cavia porcellus [2]): 1 % conc
CCCc1c(OCCCOc2cc(NC(=O)c3nn[nH]n3)c(C)cc2Cl)ccc(C(C)=O)c1O [CGP-35949],,94%,,49%,IC50 [12]: 1 µM
CCCc1c(OCc2cccc(COc3cc4c(cc3C(C)=O)CCC(C(=O)O)O4)c2)ccc(C(C)=O)c1O (stereo not given),60%,,28%,20%,IC50 [11]: 7 µM
CC(=O)c1ccc(OCCCCCOc2cc3c(cc2C(C)=O)CCC(C(=O)O)O3)cc1O (stereo not given),,0%,0%,85%,ED50 (Cavia porcellus [3]): 5 mg/kg
CCCc1c(OCCCSc2ccc([C@@H](O)[C@H](C)CC(=O)O)cc2)ccc(C(C)=O)c1O [L-649923],,,,72%,ED50 (Cavia porcellus [3]): 6 mg/kg
O=C(O)CCSC(SCCC(=O)O)c1ccccc1CCCCCCCCc1ccccc1,,,58%,20%,Inhibition [13]: 81%
CCCc1c(OCCCCCOc2c(C(C)=O)cc3c(c2CCC)OC(C(=O)O)CC3)ccc(C(C)=O)c1O (stereo not given),,,,,inhibition [10]: 44%
COc1ccc2c(c1)c(CC(=O)O)c(C)n2C(=O)c1ccc(Cl)cc1 [INDOMETHACIN],,,,,IC50 [14]: 0.1 µM; IC50 (Rattus norvegicus): 60 µM
COc1cc(C(=O)NS(=O)(=O)c2ccccc2)ccc1Cn1ncc2ccc(NC(=O)OC3CCCC3)cc21 [ICI-198615],,98%,99%,100%,IC50 [12]: 0.001 µM; IC50 (Cavia porcellus [2]): 0.006 % conc; ED50 (Cavia porcellus [3]): 0.03 mg/kg
CCCc1c(OCCCCCOc2ccc3c(c2C(C)=O)OC(C(=O)O)CC3)ccc(C(C)=O)c1O (stereo not given),,72%,1%,19%,IC50 [12]: 5 µM
CCCc1c(OCCCCCOc2ccc3c(c2)OC(C(=O)O)CC3)ccc(C(C)=O)c1O (stereo not given),11%,,50%,0%,IC50 (Cavia porcellus [2]): 1 % conc
CCCc1c(OCCCCCOc2cc3c(cc2C(C)=O)CC[C@H](C(=O)O)O3)ccc(C(C)=O)c1O,,,,,IC50 (Cavia porcellus [15]): 0.1 µM; Kb (Cavia porcellus [16]): 0.794 µM; ED50 (Cavia porcellus [17]): 4 mg/kg; ED50 (Cavia porcellus [18]): 6 mg/kg
CC(C)c1ccc2c(c1)c(SC(C)(C)C)c(CC(C)(C)C(=O)O)n2Cc1ccc(Cl)cc1,,,,,IC50 [14]: 5 µM; IC50 (Rattus norvegicus): 0.2 µM
CCCc1c(OCc2ccccc2CCOc2cc3c(cc2C(C)=O)CCC(C(=O)O)O3)ccc(C(C)=O)c1O (stereo not given),26%,,12%,24%,
CCCc1c(OCCCCCOc2cc3c(cc2C(C)=O)CCC2(CCC(C(=O)O)CC2)O3)ccc(C(C)=O)c1O (stereo not given),,81%,83%,32%,IC50 [12]: 4 µM; IC50 (Cavia porcellus [2]): 0.08 % conc
CCCc1c(OCCCCCOc2cc3c(cc2C(C)=O)CCC(C(=O)NS(=O)(=O)c2ccccc2)O3)ccc(C(C)=O)c1O (stereo not given),,87%,53%,26%,IC50 [12]: 2 µM; IC50 (Cavia porcellus [2]): 1 % conc
CC(C)C(C)c1nc2c(=O)[nH]c(=O)[nH]c2[nH]1 (stereo not given),,,,,IC50 [6]: 100 µM

# Now from value to compound, other results behind:
inhibition [5],inhibition [7],Structure (SMILES),Inhibition (Cavia porcellus [1]),inhibition in vivo at 10 mg/kg (Cavia porcellus [4]),further results
20%,,CCCc1c(OCCCCCCc2cc3c(cc2C(C)=O)CCC(C(=O)O)O3)ccc(C(C)=O)c1O (stereo not given),65%,46%,IC50 (Cavia porcellus [2]): 0.3 % conc
,45%,CCCc1c(OCCCCCOc2cc3c(cc2Cl)CCC(C(=O)O)O3)ccc(C(C)=O)c1O (stereo not given),0%,16%,
96%,,CCCc1c(OCCCCCCOc2cc3c(cc2C(C)=O)CCC(C(=O)O)O3)ccc(C(C)=O)c1O (stereo not given),36%,66%,IC50 [11]: 5 µM; ED50 (Cavia porcellus [3]): 5 mg/kg
,64%,CCCc1c(OCCCCCOc2cc3c(cc2C(C)=O)CCC(C)(C(=O)O)O3)ccc(C(C)=O)c1O (stereo not given),85%,50%,IC50 [12]: 6 µM; IC50 (Cavia porcellus [2]): 0.2 % conc; ED50 (Cavia porcellus [3]): 10 mg/kg
65%,,CCCc1c(OCCCCCOc2cc3c(cc2C(C)=O)CCC(C(=O)O)C3)ccc(C(C)=O)c1O (stereo not given),23%,51%,IC50 [11]: 7 µM; ED50 (Cavia porcellus [4]): 10 mg/kg
,68%,CCCc1c(OCCC(C)(C)CCOc2cc3c(cc2C(C)=O)CCC(C(=O)O)O3)ccc(C(C)=O)c1O (stereo not given),23%,15%,IC50 [12]: 7 µM
8%,,CCCc1c(OCCOCCOc2cc3c(cc2C(C)=O)CCC(C(=O)O)O3)ccc(C(C)=O)c1O (stereo not given),31%,50%,ED50 (Cavia porcellus [3]): 10 mg/kg
,47%,CCCc1c(OCCCCCOc2cc3c(cc2C(C)=O)CCC(CCCCC(=O)O)O3)ccc(C(C)=O)c1O (stereo not given),,10%,
47%,,CCCc1c(O)c(C(C)=O)cc(Cl)c1OCCCCCOc1cc2c(cc1C(C)=O)CCC(C(=O)O)O2 (stereo not given),10%,11%,
,48%,CCCc1c(OCCCCCOc2cc3c(cc2[N+](=O)[O-])CCC(C(=O)O)O3)ccc(C(C)=O)c1O (stereo not given),0%,18%,
12%,,CCCc1c(OCCCCCOc2cc3c(cc2C(C)=O)CC(C(=O)O)O3)ccc(C(C)=O)c1O (stereo not given),88%,25%,IC50 (Cavia porcellus [2]): 0.04 % conc
57%,,CCCc1c(OCCCCCOc2cc3c(cc2Br)CCC(C(=O)O)O3)ccc(C(C)=O)c1O (stereo not given),0%,13%,
26%,,CCCc1c(OCCCCOc2cc3c(cc2C(C)=O)CCC(C(=O)O)O3)ccc(C(C)=O)c1O (stereo not given),37%,36%,
63%,,CCCc1c(OCCCOc2cc3c(cc2C(C)=O)CCC(C(=O)O)O3)ccc(C(C)=O)c1O (stereo not given),31%,35%,IC50 [11]: 6 µM
,94%,CCCc1c(OCCCCCOc2cc3c(cc2C(C)=O)CCC(CCC(=O)O)O3)ccc(C(C)=O)c1O (stereo not given),31%,86%,IC50 [12]: 2 µM; ED50 (Cavia porcellus [4]): 5 mg/kg
52%,,CCCc1c(OCCCCCOc2cc3c(cc2C(=O)CC)CCC(C(=O)O)O3)ccc(C(C)=O)c1O (stereo not given),60%,7%,IC50 (Cavia porcellus [2]): 0.3 % conc

# Source: ChEMBL document CHEMBL1124636, “3,4-Dihydro-2H-1-benzopyran-2-carboxylic acids and related compounds as leukotriene antagonists” (J Med Chem, 1989)
